How the values were obtained:
[1] = read-out: IC50 broad anticancer activity; cited from earlier work
MCF-7 = test: MTT cytotoxicity assay; assay type: cell-based; conditions: Homo sapiens, MCF7, 48 h, read-out: IC50 MCF-7
In short: (§1)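 Human cancer (A549, MCF-7) and normal (MCF-10A, THLE2, WISH) lines cultured in RPMI-1640/DMEM with L-glutamine, 10% FBS and 1% penicillin-streptomycin at 37 °C, 5% CO2. […] MTT absorbance read at […]. IC50 taken from concentration-viability curves.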

A549 = test: MTT cytotoxicity assay; assay type: cell-based; conditions: Homo sapiens, A549, 48 h, read-out: IC50 A549
In short: as §1

Topoisomerase II = Topoisomerase II (Homo sapiens, UniProt P11388); test: Topo II inhibition assay; assay type: biochemical
Topoisomerase II, sequence (P11388 whole entry): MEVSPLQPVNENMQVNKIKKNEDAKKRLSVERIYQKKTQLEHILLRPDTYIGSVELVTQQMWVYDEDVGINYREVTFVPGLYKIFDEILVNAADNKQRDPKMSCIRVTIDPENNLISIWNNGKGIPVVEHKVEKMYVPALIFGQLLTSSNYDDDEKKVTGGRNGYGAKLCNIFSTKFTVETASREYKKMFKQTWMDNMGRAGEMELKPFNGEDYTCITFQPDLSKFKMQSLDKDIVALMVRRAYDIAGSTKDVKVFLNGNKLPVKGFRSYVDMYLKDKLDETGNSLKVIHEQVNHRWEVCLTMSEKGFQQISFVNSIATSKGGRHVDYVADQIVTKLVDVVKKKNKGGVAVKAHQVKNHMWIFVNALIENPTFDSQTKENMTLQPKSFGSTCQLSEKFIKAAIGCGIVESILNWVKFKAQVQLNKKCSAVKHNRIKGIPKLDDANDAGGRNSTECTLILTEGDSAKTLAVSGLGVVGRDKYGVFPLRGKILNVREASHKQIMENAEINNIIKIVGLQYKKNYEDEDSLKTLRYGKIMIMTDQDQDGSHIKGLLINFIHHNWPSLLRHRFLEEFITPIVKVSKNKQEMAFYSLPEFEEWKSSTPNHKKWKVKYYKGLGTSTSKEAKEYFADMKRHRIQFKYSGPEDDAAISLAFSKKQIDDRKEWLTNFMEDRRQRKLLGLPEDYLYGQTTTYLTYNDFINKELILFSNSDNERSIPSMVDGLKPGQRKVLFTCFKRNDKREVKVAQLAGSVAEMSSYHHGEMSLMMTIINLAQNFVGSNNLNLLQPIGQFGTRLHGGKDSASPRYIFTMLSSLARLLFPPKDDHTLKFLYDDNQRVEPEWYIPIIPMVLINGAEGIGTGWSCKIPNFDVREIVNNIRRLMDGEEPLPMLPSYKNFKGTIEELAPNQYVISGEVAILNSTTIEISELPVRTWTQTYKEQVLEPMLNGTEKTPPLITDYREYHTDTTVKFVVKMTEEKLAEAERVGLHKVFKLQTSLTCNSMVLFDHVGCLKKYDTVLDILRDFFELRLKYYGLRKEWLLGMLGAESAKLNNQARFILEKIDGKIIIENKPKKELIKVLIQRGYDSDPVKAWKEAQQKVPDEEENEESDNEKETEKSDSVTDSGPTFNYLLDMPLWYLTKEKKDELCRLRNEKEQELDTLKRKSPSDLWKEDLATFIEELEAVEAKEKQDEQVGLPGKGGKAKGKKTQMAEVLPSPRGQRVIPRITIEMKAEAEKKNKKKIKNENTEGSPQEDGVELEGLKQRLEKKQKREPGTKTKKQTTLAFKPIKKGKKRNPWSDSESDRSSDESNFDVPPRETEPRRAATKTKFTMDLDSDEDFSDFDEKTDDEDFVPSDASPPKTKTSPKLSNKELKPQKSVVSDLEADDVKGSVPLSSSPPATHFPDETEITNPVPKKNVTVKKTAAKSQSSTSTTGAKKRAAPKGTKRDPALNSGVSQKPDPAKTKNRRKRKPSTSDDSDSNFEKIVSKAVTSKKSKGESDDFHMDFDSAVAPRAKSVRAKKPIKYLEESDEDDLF

| IC50 (Topoisomerase II) | Structure (SMILES) | IC50 [1] | IC50 (MCF-7) | IC50 (A549) |
| --- | --- | --- | --- | --- |
|  | CCN1C(=O)C(=Cc2ccccc2)SC1=S [BTR-1, 5-Benzylidene-3-ethyl rhodanine] | < 10 µM |  |  |
| 7.6 ± 0.24 µM | CC(=O)OC[C@H]1O[C@@H](N2C(=O)/C(=C/c3ccccc3)SC2=S)[C@H](OC(C)=O)[C@@H](OC(C)=O)[C@@H]1OC(C)=O [Compound 11a, 5-((Z)-Benzylidene)-3-(2′,3′,4′,6′-tetra-O-acetyl-β-D-glucopyranosyl)-2-thioxo-4-thiazolidinone] |  | 3.7 ± 0.13 µM | 9.8 ± 0.11 µM |

— paper PMC10099454 (ACS Omega, 2023)
